We go through 6 compounds from paper PMC5299595 (Fitoterapia, 2016).

Broadly, the EC50 is the concentration at which the effect is half-maximal. The term Ki denotes a measure of affinity in units of concentration, obtained from inhibition or displacement. In general, IC50 refers to the concentration that gives 50% inhibition.

Series [1] can be described thus: DPPH free radical scavenging assay. The note with it: read-out: EC50, DPPH free radical scavenging; DPPH 300 μM, 5 minutes. (In general: Loss of DPPH colour is used to gauge radical scavenging.)
In a further series the test system is mice. The settings on record: cited from earlier work.
For series [2], the system named is rat striatal slices preloaded with [3H]-DA. The note with it: cited from earlier work.
The target of series [3] is α7-nicAchR. The note with it: read-out: Ki α7-nicAchR, cited from earlier work.
Series [4] addresses α4β2-nicAchR. The note with it: read-out: Ki α4β2-nicAchR, cited from earlier work.
Series [5] deals with α4β2- and α7-nicAchRs. The note with it: α7 vs α4β2, based on comparison of Ki's.
In series [6] the test system is α4β2- and α7-nicAchRs. The settings on record: previously reported, ref Littleton et al. (2005) [15], cited from earlier work.
The target in series [7] is T1, DAT (Rattus norvegicus, UniProt P23977). The note with it: cited from earlier work.
The test system of series [8] is nicAchRs in SH-SY5Y cells. Kind of series: 45Ca2+ entry in SH-SY5Y cells. The series is classed as cell-based, human.
The conditions of series [9]: PubChem data; cited from earlier work.
The subject of another series is cats. The note with it: intravenous; cited from earlier work.
Series [10] concerns the target T1, DAT. As to the kind of experiment: [3H]-GBR12935 competition binding in rat striatal membranes. The settings on record: read-out: Ki, [3H]-GBR12935 binding. A digest of the protocol:
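Striatal tissue homogenised in 120 mM NaCl/50 mM Tris-HCl (pH 7.4), spun at 25,000 × g for 20 min at 4°C, then washed thrice in the same buffer plus 0.01% FBS. Membranes (1 mg/ml final) preincubated 15 min with test compound (final 1.0 mM – 0.1 nM; DMSO <0.1%). 1 nM [3H]-GBR12935 then added for 1 h at room temperature. GF/B filtration and scintillation counting; non-specific binding defined with 10 μM GBR12909.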

Series [11] has as its target T1, DAT. As to the kind of experiment: DAT-mediated [3H]-DA uptake in rat striatal synaptosomes. The series is classed as biochemical. The settings on record: read-out: IC50, DAT-mediated [3H]-DA uptake. A digest of the protocol:
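Striata from CO2-anaesthetised adult male Sprague-Dawley rats (200–250 g) homogenised in pH 7.4 HEPES uptake buffer (100 μM pargyline, 0.32 M sucrose). Synaptosomes taken as the 16,000 × g pellet after a 1,000 × g spin. Test compound (final 1 mM – 0.1 nM; DMSO ≤1.0%) preincubated 10 min at 37°C. [3H]-DA (15–30 nM final) uptake for 5 min at 37°C, stopped on ice, GF/C filtration, scintillation counting. Non-specific uptake defined with 10 μM GBR-12909.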

Series [12] has as its target α7-nicAchR (Rattus norvegicus, UniProt Q05941). Kind of series: [3H]-MLA competition binding in rat hippocampal membranes. The note with it: read-out: Ki, [3H]-MLA binding (α7-nicAchR).
In series [13] the test system is rat striatal slices preloaded with [3H]-DA. Kind of series: Fractional [3H] release from [3H]-DA preloaded superfused rat striatal slices. It counts as cell-based. A digest of the protocol: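 Rat coronal striatal slices (500 μm, 6–8 mg) equilibrated 30 min at 34°C in oxygenated Krebs' buffer (pH 7.4), then preloaded with 0.1 μM [3H]-DA for 30 min. Superfused at 34°C, 1 ml/min, with buffer containing 10 μM pargyline and 10 μM nomifensine. Two 4-min basal samples taken after 60 min. Test compound (10, 100 or 1000 μM) then perfused per chamber, or 100 μM given after 20 min of 10 μM MEC or vehicle. Compared with vehicle-treated slices by Bonferroni post-hoc test; n = 4–10 rats.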

Another series addresses nicAchRs. As to the kind of experiment: [3H]-epibatidine competition binding in rat cortical membranes. The settings on record: read-out: Ki, [3H]-epibatidine binding.
For series [14], the target named is T1, DAT. It counts as in vivo. A digest of the protocol: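 High-speed chronoamperometry with Nafion-coated carbon fibre microelectrodes in the dorsal striatum of isoflurane-anaesthetised rats. Clearance of locally applied exogenous DA used to gauge DAT function, and test compound also applied locally in the striatum.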
The next series relates to rabbits. The note with it: intravenous; cited from earlier work.
The target in series [15] is α4β2-nicAchR (Rattus norvegicus, UniProt P09483+P12390). As to the kind of experiment: [3H]-cytisine competition binding in rat cortical membranes. The settings on record: read-out: Ki, [3H]-cytisine binding (α4β2-nicAchR).

Entries after “also recorded” stand apart in the source; their conditions may differ. Structures can show the parent of a compound that is named as a salt. Where two headings read alike, the source gives them in different places.

As for `CN1[C@@H](CC(=O)c2ccccc2)CCC[C@H]1C[C@H](O)c1ccccc1` [Lobeline, (−)-lobeline hydrochloride], in [1], the EC50 was 229 µM. In the series on mice (mouse, in vivo, sc), the minimal lethal dose is 300 mg/kg. For the same compound, the “MEC sensitivity of evoked fractional [3H] release” value in series [2] is listed as “MEC-insensitive”. Besides, the Ki is 6.26 µM at α7-nicAchR [3] (ref Hojahmat et al. (2010)) and 0.004 µM on α4β2-nicAchR [4] (ref Hojahmat et al. (2010)). For the same compound, in the series with α4β2- and α7-nicAchRs [5], the “NicAchR Selectivity (-fold difference)” value is listed as 1565 -fold. The DDR value is 6.27 ^6 in the series on α4β2- and α7-nicAchRs [6]; 6.27 in the series on α4β2- and α7-nicAchRs [6] (listed as lobeline). In addition, the IC50 on DAT [7] (read-out: IC50, DAT inhibition) was 28.2 to 80 µM.
For `CN1CCC[C@H]1c1cccnc1` [Nicotine, (−)-nicotine], the Ki is 1.45 µM on α7-nicAchR [3] (ref Rueter et al. (2006)) and 0.00096 µM on α4β2-nicAchR [4] (ref Rueter et al. (2006)). Further, the “NicAchR Selectivity (-fold difference)” value with α4β2- and α7-nicAchRs [5] was 1508 -fold. In addition, the DDR value in the series with α4β2- and α7-nicAchRs [6] was 13.00 ^6; in the series with α4β2- and α7-nicAchRs [6] (listed as nicotine), 13.00. Further, the “Activity at the DAT” value at DAT [7] (rat striatal synaptosomes) is “inactive”. Further, the “45Ca2+ entry, increase above basal” value in series [8] (10 μM, LCaq experiments (Fig. 1A)) was found to be 374.4%; in series [8] (10 μM, lobinaline experiments (Fig. 6A)) it was 196.6%.
For the compound `c1cncc([C@@H]2CCCCN2)c1` [anabasine], the figures for the Ki on α7-nicAchR [3] and at α4β2-nicAchR [4] were 0.058 µM and 0.065 µM, respectively. In addition, the DDR value in the series on α4β2- and α7-nicAchRs [6] is reported as 4.16.
With `O=c1c(O)c(-c2ccc(O)c(O)c2)oc2cc(O)cc(O)c12` [Quercetin], the EC50 in series [1] was 11.2 µM.
As for `CNC1(C)C2CCC(C2)C1(C)C` (stereo not drawn) [MEC, mecamylamine (MEC) hydrochloride], the “Effect on 45Ca2+ entry” value in series [8] (1 μM alone) is recorded as “unaffected; also recorded: did not affect”.
As to `CN1CCCC2C(c3ccccc3)C(C3=NCCCC3)C(c3ccccc3)CC21` (stereo not drawn) [Lobinaline, lobinaline], in [1], the EC50 amounted to 18 µM. The minimal lethal dose with mice (subcutaneous administration in mice) was 800 mg/kg. Also, in series [9], the hydrogen bond acceptors is reported as 2. Also, in series [9], the hydrogen bond donors was 0. The molar fractivity in series [9] is on record as 82.47. The “Effect on blood pressure” value in the series with cats and with rabbits was “lower blood pressure” throughout. The Effect on respiration entry with cats and in the series with rabbits was “unaffected” each time. Also, the Ki at DAT [10] is 2.54 µM; at α7-nicAchR [12], 67.5 µM; on nicAchRs, 16.2 µM; on α4β2-nicAchR [15] it was 1.07 µM. Moreover, on DAT [11], the IC50 was 12 µM. Besides, the “Fractional [3H] release vs vehicle” value in series [13] (10 μM) is given as “not significantly increased”. The “Fractional [3H] release vs vehicle after MEC pretreatment” value in series [13] (100 μM after 10 μM MEC pretreatment for 20 minutes) was “not significantly different; also recorded: no significant difference”. Further, the “Fractional [3H] release, greater than vehicle” value in series [13] (100 μM, 8 minutes after treatment, MEC experiment set) worked out at 160%. Further, the “Maximum fractional [3H] release, greater than vehicle treated” value turned out to be 186% in series [13] (100 μM, maximum 12 minutes post-treatment, concentration-response studies) and 494% in [13] (1000 μM, maximum 8 minutes post-treatment). The “Maximum fractional [3H] release, greater than vehicle treated controls” value in series [13] (100 μM, maximum 16 minutes after treatment, MEC experiment set) stood at 262%. Besides, the “Time after ejection at which effects on DA clearance are no longer significant” value at DAT [14] (local application in striatum) lay within 3 to 5 min. In addition, the “Direct effect on electrochemical DA signal when locally applied alone” value on DAT [14] (locally applied from a micropipette, n = 10, data not shown) is “no direct effects”. Further, the “NicAchR Selectivity (-fold difference)” value in the series with α4β2- and α7-nicAchRs [5] is given as 63 -fold. The results for the “45Ca2+ entry, increase above basal” value in [8] (1 mM) and in series [8] (1 mM concomitantly with NIC 10 μM) were 41.6% and 115.7%, respectively. Also, in [8] (1 mM with MEC 1 μM), the “Effect of MEC on compound-induced 45Ca2+ entry” value was “completely abolished”.
